Measured values published in ChEMBL document CHEMBL3425410, “Specificity and inhibitory mechanism of andrographolide and its analogues as antiasthma agents on NF-κB p50” (J Nat Prod, 2015).
pIC50: −log10 of the molar value. The source made the active and inactive calls. No cut-off for these calls is given here.

Columns and labels:
[1] = molecular target: T1, Nuclear factor NF-kappa-B p105 subunit (Homo sapiens) (UniProt P19838); assay: Binding affinity to 6His-tagged recombinant human NF-kappaB p50 N-terminal domain expressed in Escherichia coli BL21 (DE3) up to 50:1 compound to protein molar ratio after 2 hrs by mass spectrometric analysis
T1 sequence (whole entry): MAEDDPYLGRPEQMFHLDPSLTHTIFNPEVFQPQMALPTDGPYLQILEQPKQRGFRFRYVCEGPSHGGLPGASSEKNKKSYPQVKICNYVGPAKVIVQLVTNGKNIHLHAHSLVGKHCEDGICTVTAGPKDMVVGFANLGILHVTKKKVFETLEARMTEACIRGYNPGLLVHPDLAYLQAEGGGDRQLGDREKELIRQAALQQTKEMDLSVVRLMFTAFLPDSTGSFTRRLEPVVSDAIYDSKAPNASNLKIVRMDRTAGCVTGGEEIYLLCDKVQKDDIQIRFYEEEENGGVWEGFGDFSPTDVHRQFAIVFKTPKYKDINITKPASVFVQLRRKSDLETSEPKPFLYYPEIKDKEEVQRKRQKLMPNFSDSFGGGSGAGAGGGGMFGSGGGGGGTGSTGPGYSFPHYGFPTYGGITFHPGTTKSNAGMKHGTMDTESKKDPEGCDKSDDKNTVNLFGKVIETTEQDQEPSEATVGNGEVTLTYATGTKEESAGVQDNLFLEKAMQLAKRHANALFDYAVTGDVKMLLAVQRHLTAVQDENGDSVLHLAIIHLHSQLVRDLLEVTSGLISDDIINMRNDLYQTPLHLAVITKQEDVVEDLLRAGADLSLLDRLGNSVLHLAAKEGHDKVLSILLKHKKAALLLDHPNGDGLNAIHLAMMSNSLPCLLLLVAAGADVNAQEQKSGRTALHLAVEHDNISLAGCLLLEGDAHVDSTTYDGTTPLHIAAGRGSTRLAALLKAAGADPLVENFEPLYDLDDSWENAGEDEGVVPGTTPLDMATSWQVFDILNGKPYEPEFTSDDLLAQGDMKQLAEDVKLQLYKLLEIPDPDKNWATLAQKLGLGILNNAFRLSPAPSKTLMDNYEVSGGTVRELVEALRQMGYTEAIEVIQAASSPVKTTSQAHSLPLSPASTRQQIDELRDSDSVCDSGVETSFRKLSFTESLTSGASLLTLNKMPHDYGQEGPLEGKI
Outline: (§1)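 Recombinant 6His-tagged p50 NTD (E. coli BL21(DE3), Ni-NTA then Superdex 200 gel filtration, dialysed into PBS) at 20 μM, incubated with compound in PBS with 1 mM EDTA, 10 μM β-mercaptoethanol, 5% glycerol (v/v), 37 °C, 2 h. Acetic acid quench, reversed-phase column, ESI-MS at m/z 500–3000. Reaction extent scored from adduct versus unbound protein across rising molar ratios.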

[2] = molecular target: T1, Nuclear factor NF-kappa-B p105 subunit (Homo sapiens); assay: Inhibition of TNF-alpha-stimulated NF-kappaB p50 (unknown origin) expressed in HEK293 cells at 1 to 100 uM preincubated for 4 hrs followed by TNF-alpha challenge measured after 24 hrs by secreted alkaline phosphatase reporter assay; format: cell-based
Outline: (§2)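 HEK293 stably transfected with NF-κB/SEAP, grown in DMEM/10% FBS/500 μg/mL G418 and seeded at ~2 × 10^5 cells/well to ~70% confluence. Pretreated 4 h with rising compound concentrations or 0.05% DMSO, then TNF-α 10 ng/mL for 24 h. Secreted SEAP measured by kit, with TNF-α-induced untreated cells as 100%. Quadruplicates, mean; IC50 from the concentration curve.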

[3] = Cytotoxicity against human Jurkat T cells assessed as appearance of early apoptotic cells at 25 uM after 24 hrs by annexin V-FLUOS/propidium iodide staining-based flow cytometric analysis; format: cell-based
Outline: (§3)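 Jurkat T lymphocytes kept at 37 °C, 5% CO2 in RPMI1640 with 10% FBS and 1% streptomycin/penicillin. Exposed to 25 μM compound for 24 h, then stained with annexin-V-FLUOS and propidium iodide and read by flow cytometry. Viable cells are negative for both stains.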

[4] = Cytotoxicity against human Jurkat T cells assessed as appearance of late apoptotic cells at 25 uM after 24 hrs by annexin V-FLUOS/propidium iodide staining-based flow cytometric analysis; format: cell-based; outline: as §3
[5] = Cytotoxicity against human Jurkat T cells assessed as appearance of necrotic cells at 25 uM after 24 hrs by annexin V-FLUOS/propidium iodide staining-based flow cytometric analysis; format: cell-based; outline: as §3
[6] = Cytotoxicity against human Jurkat T cells assessed as appearance of viable cells at 25 uM after 24 hrs by annexin V-FLUOS/propidium iodide staining-based flow cytometric analysis; format: cell-based; details: read-out: Activity; outline: as §3
[7] = molecular target: T2, Nuclear factor NF-kappa-B p105 subunit (Homo sapiens, UniProt P19838); assay: (§4) Inhibition of TNF-alpha-stimulated NF-kappaB p50 (unknown origin) expressed in HEK293 cells preincubated for 4 hrs followed by TNF-alpha challenge measured after 24 hrs by secreted alkaline phosphatase reporter assay; format: cell-based; outline: as §2
T2 sequence (P19838 whole entry): T1 sequence (whole entry)

[8] = Cytotoxicity against human Jurkat T cells assessed as apoptosis after 24 hrs by annexin V-FLUOS/propidium iodide staining-based flow cytometric analysis; format: cell-based; outline: as §3
[9] = molecular target: T1, Nuclear factor NF-kappa-B p105 subunit (Homo sapiens); assay: Binding affinity to 6His-tagged recombinant human NF-kappaB p50 N-terminal domain expressed in Escherichia coli BL21 (DE3) up to 10:1 compound to protein molar ratio after 2 hrs by mass spectrometric analysis; outline: as §1
[10] = molecular target: T1, Nuclear factor NF-kappa-B p105 subunit (Homo sapiens); assay: as §4; format: cell-based; outline: as §2
[11] = molecular target: T1, Nuclear factor NF-kappa-B p105 subunit (Homo sapiens); assay: Binding affinity to 6His-tagged recombinant human NF-kappaB p50 N-terminal domain expressed in Escherichia coli BL21 (DE3) at 4:1 compound to protein molar ratio after 2 hrs by mass spectrometric analysis; outline: as §1

| SMILES | Activity [1] | inhibition [2] | pIC50 [7] | Activity [9] | inhibition [10] | Activity [11] | Activity [3] | Activity [4] | Activity [5] | viability at 24 h, 25 µM [6] | Activity [8] |
| --- | --- | --- | --- | --- | --- | --- | --- | --- | --- | --- | --- |
| C=C1CC[C@@H]2[C@](C)(CO[C@@H]3O[C@H](CO)[C@@H](O)[C@H](O)[C@H]3O)CCC[C@@]2(C)[C@@H]1CCC1=CCOC1=O [NEOANDROGRAPHOLIDE] |  |  |  | inactive | inactive |  |  |  |  |  | Non-toxic |
| C=C1CC[C@@H]2[C@](C)(CO)[C@H](O)CC[C@@]2(C)[C@@H]1CCC1=CCOC1=O [DEOXYANDROGRAPHOLIDE] |  |  |  | inactive | inactive |  |  |  |  |  | Non-toxic |
| C=C1CC[C@@H]2[C@](C)(CO)[C@H](O)CC[C@@]2(C)[C@@H]1C/C=C1\C=COC1=O |  | inactive |  | inactive |  |  | 15.55% | 1.57% | 0.3% | 82.6% |  |

Second part, led by results:

| Activity [1] | inhibition [2] | pIC50 [7] | Activity [9] | inhibition [10] | Activity [11] | SMILES | Activity [3] | Activity [4] | Activity [5] | viability at 24 h, 25 µM [6] | Activity [8] |
| --- | --- | --- | --- | --- | --- | --- | --- | --- | --- | --- | --- |
| Active | inactive |  |  |  |  | C=C1CC[C@@H]2[C@](C)(CO)[C@H](O)CC[C@@]2(C)[C@@H]1/C=C/C1=CCOC1=O | 10.89% | 1.31% | 0.25% | 87.5% |  |
|  |  | 4.30 |  |  |  | C=C1CC[C@@H]2[C@](C)(CO)[C@H](O)CC[C@@]2(C)[C@@H]1C/C=C1/C(=O)OC[C@H]1O [ANDROGRAPHOLIDE] | 35.3% | 9.1% | 1.39% | 54.2% |  |
|  |  | 4.95 |  |  | Active | C=C1CC[C@@H]2[C@](C)(COC(C)=O)[C@H](OC(C)=O)CC[C@@]2(C)[C@@H]1C/C=C1\C=COC1=O | 38.24% | 47.95% | 0.24% | 13.6% |  |
|  | inactive |  | inactive |  |  | C[C@]1(CO)[C@H]2CCC(=O)[C@@H](C/C=C3\CCOC3=O)[C@]2(C)CC[C@H]1O | 6.29% | 5.52% | 0.33% | 87.9% |  |
|  | inactive |  | inactive |  |  | C[C@]1(CO)[C@H]2CCC(=O)[C@@H](C/C=C3/SC(=S)NC3=O)[C@]2(C)CC[C@H]1O | 6.91% | 7.96% | 1.05% | 84.1% |  |
